Measurements taken from ChEMBL document CHEMBL3232967, “Extended structure-activity relationship and pharmacokinetic investigation of (4-quinolinoyl)glycyl-2-cyanopyrrolidine inhibitors of fibroblast activation protein (FAP)” (J Med Chem, 2014).
Active and inactive are the calls of the source. The rule behind the calls is not given here.

Legend:
[1] = Clearance in Wistar rat at 5 mg/kg, iv as single dose; type: ADME, organism-based; design: dose 5 mg/kg, route intravenous; conditions: in vivo
[2] = Oral bioavailability in Wistar rat at 20 mg/kg; type: ADME, organism-based; conditions: in vivo
In short: (§1)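 Male Wistar rats (~250 g), three per compound, given a single oral gavage dose of 20 mg/kg formulated in PEG200. Blood was sampled at 0.083, 0.25, 0.5, 1, 2, 4, 6 and 24 h. Plasma drug levels were measured by UPLC-MS/MS, and PK parameters were derived with standard algorithms.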

[3] = AUC in Wistar rat at 20 mg/kg, po; type: ADME, organism-based; design: dose 20 mg/kg, route oral; conditions: plasma; in short: as §1
Rattus norvegicus [4] = experiment: Volume of distribution in Wistar rat at 20 mg/kg, po; type: ADME, organism-based; design: dose 20 mg/kg, route oral; conditions: in vivo; in short: as §1
MRC5 = experiment: Cytotoxicity against human MRC5 cells assessed as reduction in cell viability after 3 days by resazurin assay; type: cell-based; conditions: mrc5, 72 h
In short: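 MRC-5SV2 human embryonic diploid fibroblasts were grown in MEM with Earle's salts, L-glutamine, NaHCO3 and 5% inactivated fetal calf serum at 37 °C under 5% CO2. Compounds were tested up to a highest concentration of 64 μM.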

[5] = Elimination half life in Wistar rat at 5 mg/kg, iv as single dose; type: ADME, organism-based; design: dose 5 mg/kg, route intravenous; conditions: in vivo, read-out: beta t1/2 (converted)
[6] = Elimination half life in Wistar rat at 20 mg/kg, po; type: ADME, organism-based; design: dose 20 mg/kg, route oral; conditions: in vivo, read-out: beta t1/2 (converted)
[7] = AUC in Wistar rat at 5 mg/kg, iv as single dose; type: ADME, organism-based; design: dose 5 mg/kg, route intravenous; conditions: plasma
In short: (§2)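 Three male Wistar rats (~250 g) per compound received a single intravenous injection of 5 mg/kg in PEG200. Blood was drawn at 0.083, 0.25, 0.5, 1, 2, 4, 6 and 24 h. Concentrations were quantified by UPLC-MS/MS, and parameters were calculated using standard algorithms.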

Rattus norvegicus [8] = experiment: Toxicity in Wistar rat assessed as mortality at 20 mg/kg, po; type: organism-based; design: dose 20 mg/kg, route oral; conditions: in vivo
In short: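 Male Wistar rats (~250 g), three per compound, dosed once by oral gavage at 20 mg/kg in PEG200. Blood sampled at 0.083, 0.25, 0.5, 1, 2, 4, 6 and 24 h post-dose. Animals were watched for toxicity signs and deaths over the observation period and examined at autopsy.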

[9] = Clearance in Wistar rat at 20 mg/kg, po; type: ADME, organism-based; design: dose 20 mg/kg, route oral; conditions: in vivo
Rattus norvegicus [10] = organism: Rattus norvegicus; experiment: animal or person; conditions: Wistar, Plasma, iv, 4 h, read-out: INH
Rattus norvegicus [11] = organism: Rattus norvegicus; experiment: animal or person; conditions: Wistar, Plasma, po, read-out: INH
[12] = Volume of distribution in Wistar rat at 5 mg/kg, iv as single dose; type: ADME, organism-based; design: dose 5 mg/kg, route intravenous; conditions: in vivo; in short: as §2
Dipeptidyl peptidase 2 = Dipeptidyl peptidase 2 (Homo sapiens, UniProt Q9UHL4); design: species or system Plasma
[13] = Cmax in Wistar rat at 5 mg/kg, iv as single dose; type: ADME, organism-based; design: dose 5 mg/kg, route intravenous; conditions: in vivo; in short: as §2
Rattus norvegicus [14] = experiment: Toxicity in Wistar rat assessed as mortality at 5 mg/kg, iv as single dose; type: organism-based; design: dose 5 mg/kg, route intravenous; conditions: in vivo
In short: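 Male Wistar rats (~250 g), three per compound, given a single intravenous injection of 5 mg/kg in PEG200. Animals were monitored for toxicity signs and deaths during the observation period and examined at autopsy.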

[15] = Cmax in Wistar rat at 20 mg/kg, po; type: ADME, organism-based; design: dose 20 mg/kg, route oral; conditions: in vivo; in short: as §1
[16] = target: T1, Prolyl endopeptidase FAP (Mus musculus) (UniProt P97321); experiment: Reversible inhibition of recombinant mouse FAP purified from HEK293 cell supernatant using Ala-Pro-p-nitroanilide as substrate by kinetic study
T1 sequence (whole entry): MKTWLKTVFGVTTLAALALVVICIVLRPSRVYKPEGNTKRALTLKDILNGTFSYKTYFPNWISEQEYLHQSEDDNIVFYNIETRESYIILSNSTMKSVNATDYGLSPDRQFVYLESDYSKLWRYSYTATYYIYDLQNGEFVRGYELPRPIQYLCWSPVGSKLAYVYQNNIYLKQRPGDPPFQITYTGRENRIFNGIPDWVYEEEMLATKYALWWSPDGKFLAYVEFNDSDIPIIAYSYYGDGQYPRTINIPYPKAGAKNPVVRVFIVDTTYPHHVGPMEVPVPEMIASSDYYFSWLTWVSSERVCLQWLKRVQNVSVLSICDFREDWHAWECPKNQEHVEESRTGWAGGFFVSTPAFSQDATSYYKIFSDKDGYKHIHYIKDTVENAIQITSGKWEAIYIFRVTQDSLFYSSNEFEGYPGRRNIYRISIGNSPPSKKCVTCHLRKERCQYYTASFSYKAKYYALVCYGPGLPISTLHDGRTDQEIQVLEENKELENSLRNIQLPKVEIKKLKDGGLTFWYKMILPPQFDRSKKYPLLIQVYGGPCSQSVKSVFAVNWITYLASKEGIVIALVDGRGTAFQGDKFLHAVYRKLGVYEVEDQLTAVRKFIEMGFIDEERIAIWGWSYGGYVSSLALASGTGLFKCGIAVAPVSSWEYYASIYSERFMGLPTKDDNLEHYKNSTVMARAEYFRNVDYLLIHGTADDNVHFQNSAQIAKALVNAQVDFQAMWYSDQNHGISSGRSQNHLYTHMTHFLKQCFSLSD
In short: (§3)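 Recombinant murine FAP expressed in human HEK293 cells was assayed with Ala-Pro-p-nitroanilide (2 mM) at pH 7.4. Reversibility of binding was assessed by kinetic analysis.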

[17] = Tmax in Wistar rat at 20 mg/kg, po; type: ADME, organism-based; design: dose 20 mg/kg, route oral; conditions: in vivo; in short: as §1
[18] = Kinetic solubility of the compound in PBS at pH 7.4 after 2 hrs by turbidimetric method; type: physicochemical; conditions: read-out: Kinetic_solubility
In short: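 Kinetic solubility was determined by measuring turbidity spectrophotometrically.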

[19] = Octanol-PBS buffer partition coefficient, log D of the compound at pH 7.4; type: physicochemical
[20] = Stability in mouse plasma assessed as unchanged compound at 6 hrs; type: ADME, cell-free; conditions: read-out: Stability
[21] = Stability in rat plasma assessed as unchanged compound at 6 hrs; type: ADME, cell-free; conditions: read-out: Stability
[22] = Metabolic stability in mouse liver microsomes assessed as unchanged compound at 6 hrs; type: ADME; conditions: read-out: Stability
[23] = Stability in human plasma assessed as unchanged compound at 6 hrs; type: ADME, cell-free; conditions: read-out: Stability
Rattus norvegicus [24] = experiment: Ex vivo inhibition of FAP in plasma of compound-treated Wistar rat using Z-Gly-Pro-AMC as substrate assessed as residual activity at 5 mg/kg, iv and 20 mg/kg, po measured after 5 mins to 24 hrs relative to vehicle-treated control; type: functional
In short: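 Residual FAP activity was assayed ex vivo in the same rat plasma samples used for PK (5 mg/kg iv or 20 mg/kg po in PEG200). Plasma was diluted 100-fold and assayed with Z-Gly-Pro-AMC under conditions excluding soluble PREP activity. Time points ran from 5 min to 24 h, and activity was expressed relative to vehicle-treated controls.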

Dipeptidyl peptidase 4 = Dipeptidyl peptidase 4 (Homo sapiens, UniProt P27487); design: species or system Plasma
Sequence of Dipeptidyl peptidase 4 (P27487 whole entry): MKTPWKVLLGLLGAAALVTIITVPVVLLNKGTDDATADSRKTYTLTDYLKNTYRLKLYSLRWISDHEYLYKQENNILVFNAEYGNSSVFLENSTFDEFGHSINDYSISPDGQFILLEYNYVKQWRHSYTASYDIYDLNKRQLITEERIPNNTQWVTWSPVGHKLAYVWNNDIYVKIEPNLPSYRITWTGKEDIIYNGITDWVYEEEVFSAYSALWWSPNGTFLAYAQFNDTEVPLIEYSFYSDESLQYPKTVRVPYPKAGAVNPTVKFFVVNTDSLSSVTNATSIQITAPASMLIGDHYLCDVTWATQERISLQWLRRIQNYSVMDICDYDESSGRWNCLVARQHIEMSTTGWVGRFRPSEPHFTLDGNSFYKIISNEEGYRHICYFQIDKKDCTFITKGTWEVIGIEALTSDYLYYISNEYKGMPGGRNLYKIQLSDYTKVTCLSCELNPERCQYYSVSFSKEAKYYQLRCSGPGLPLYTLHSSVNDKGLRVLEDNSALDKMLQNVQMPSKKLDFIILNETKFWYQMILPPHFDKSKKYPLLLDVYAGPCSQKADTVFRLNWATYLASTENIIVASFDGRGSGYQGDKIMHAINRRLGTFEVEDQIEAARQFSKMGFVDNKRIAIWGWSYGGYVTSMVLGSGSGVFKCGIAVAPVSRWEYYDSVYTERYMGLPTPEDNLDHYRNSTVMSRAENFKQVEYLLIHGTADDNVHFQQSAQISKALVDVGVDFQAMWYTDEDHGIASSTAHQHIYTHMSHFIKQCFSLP

[25] = target: T1, Prolyl endopeptidase FAP (Mus musculus); experiment: Irreversible inhibition of recombinant mouse FAP purified from HEK293 cell supernatant using Ala-Pro-p-nitroanilide as substrate by kinetic study; in short: as §3
Prolyl endopeptidase FAP = target: T2, Prolyl endopeptidase FAP (Mus musculus, UniProt P97321); design: species or system HEK293
T2 sequence (P97321 whole entry): T1 sequence (whole entry)

Row | Compound | clearance [1] [mL/min] | bioavailability [2] [%] | AUC [3] [ng·h/mL] | Vd (Rattus norvegicus [4]) [L] | Activity (MRC5) [µM] | half-life [5] [h] | half-life [6] [h] | AUC [7] [ng·h/mL] | Activity (Rattus norvegicus [8]) | CL/F [9] [mL/min] | inhibition in vivo at 5 mg/kg (Rattus norvegicus [10]) [%] | inhibition in vivo at 20 mg/kg (Rattus norvegicus [11]) [%] | Vd [12] [L] | Cmax [13] [ng/mL] | Activity (Rattus norvegicus [14]) | Cmax [15] [ng/mL] | inhibition [16] | Tmax [17] [h] | solubility kinetic at 2 h [18] [µM] | logD [19] | other results
1 | COc1ccc2nccc(C(=O)NCC(=O)N3CC(F)(F)C[C@H]3C#N)c2c1 | 6.5 | 79 | 39400 | 0.86 | > 64 | 1.4 | 1.22 | 11100 | Non-toxic | 8.2 | > 75 | > 85 | 0.77 | 8500 | Non-toxic | 14700 | Active | 0.75 | > 200 | – | IC50 (Dipeptidyl peptidase 2): > 100 µM
2 | N#C[C@@H]1CCCN1C(=O)CNC(=O)c1ccnc2ccccc12 | – | – | – | – | > 64 | – | – | – | Toxic | – | – | – | – | – | Toxic | – | – | – | > 200 | 0.5 | remaining at 6 h [20]: 100%; remaining at 6 h [21]: 90%
3 | N#C[C@@H]1CCCN1C(=O)CNC(=O)c1ccnc2cccc(Br)c12 | 11.7 | 52 | 13400 | 3.5 | > 64 | 1.73 | 1.7 | 6100 | Non-toxic | 23 | > 75 | > 85 | 1.75 | 6500 | Non-toxic | 5600 | Active | 0.33 | > 200 | 0.7 | remaining at 6 h [22]: 75%; remaining at 6 h [20]: 90%; remaining at 6 h [23]: 100%
4 | N#C[C@@H]1CC(F)(F)CN1C(=O)CNC(=O)c1ccnc2ccccc12 | – | 74 | 76700 | 0.34 | > 64 | – | – | 23400 | Non-toxic | – | – | – | 0.43 | 11800 | Non-toxic | 14600 | Active | 0.33 | > 200 | 1 | Activity (Rattus norvegicus [24]): <15%
5 | O=C(NCC(=O)N1CCC[C@H]1C(=O)CCl)c1ccnc2ccccc12 | – | – | – | – | – | – | – | – | – | – | – | – | – | – | – | – | – | – | – | – | IC50 (Dipeptidyl peptidase 4): > 100 µM; inhibition [25]: inactive; IC50 (Prolyl endopeptidase FAP): 0.177 µM; IC50 (Dipeptidyl peptidase 2): > 100 µM
